IDE act = human IDE activators in live cells, primary screen, fluorescence polarization, HEK cells, FAbeta-B substrate; hit rate 0.073% among 340,000; Insulin-degrading enzyme (Homo sapiens), P14735; activation, % at 5.96 µM; FAbeta-B cleavage; 0% vehicle, 100% cell-free pure enzyme wells; AID 493087, 2011;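 active = activation above the mean of all tested compounds plus 3 SD, set per screening campaign, cut at about 17% in these data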
HNF4A DNA FP = change in binding of human HNF4A to DNA, primary screen, biochemical, fluorescence polarization, FITC-DNA; activity change, % at 10 µM; hit rate 0.3% among 360,000; Hepatocyte nuclear factor 4-alpha (Homo sapiens), P41235; 1 h; in the data active = activity change above about 30%, passing the limit was not always enough
Target sequence (P41235 whole entry, looked up): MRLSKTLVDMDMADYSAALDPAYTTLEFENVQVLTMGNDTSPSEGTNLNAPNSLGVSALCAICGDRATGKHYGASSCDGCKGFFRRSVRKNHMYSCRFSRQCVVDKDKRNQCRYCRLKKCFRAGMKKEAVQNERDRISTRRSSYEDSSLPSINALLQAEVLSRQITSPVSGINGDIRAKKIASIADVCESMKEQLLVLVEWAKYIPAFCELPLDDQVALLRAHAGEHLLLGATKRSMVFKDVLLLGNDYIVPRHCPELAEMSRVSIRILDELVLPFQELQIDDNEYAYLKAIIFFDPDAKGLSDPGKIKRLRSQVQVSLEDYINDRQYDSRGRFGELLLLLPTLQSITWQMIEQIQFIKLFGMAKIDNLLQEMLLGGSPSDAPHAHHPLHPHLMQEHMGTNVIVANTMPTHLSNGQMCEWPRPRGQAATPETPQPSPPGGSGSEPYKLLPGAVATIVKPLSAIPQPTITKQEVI
TPT1 inh = Candida albicans TPT1 enzyme inhibitors, primary screen, biochemical, fluorescence polarization. tRNA 2'-phosphotransferase TPT1 (Candida albicans SC5314). recombinant caTPT1, FP RNA substrate dephosphorylation. inhibition, % at 5 µM. hit rate 0.81% among 300,000;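 active = inhibition above the mean of all tested compounds plus 3 SD, set per screening campaign, cut at about 24% in these data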
Rpn11 inh = Rpn11 (PSMD14) deubiquitinase inhibitors, primary screen, biochemical, fluorescence polarization, uHTS; 26S proteasome non-ATPase regulatory subunit 14 (Homo sapiens), O00487; human 26S proteasome, Ub4-pepOG fluorescence polarization; 20S core pre-blocked with epoxomicin; calls only at 20 µM; hit rate 0.59% among 360,000; AID 588493, 2011;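 active = inhibition at 20 µM, scaled to each plate's controls, above about 33%, limit read from the data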
IDE inh = human IDE inhibitors in live cells, primary screen, fluorescence polarization, HEK cells, FAbetaB substrate; Insulin-degrading enzyme (Homo sapiens), P14735; FAbetaB cleavage; inhibition, % at 5.59 µM; hit rate 0.41% among 320,000;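 active = percent inhibition above the average of all tested compounds plus 3 SD, set per screening campaign, cut at about 16% in these data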;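 also: IDE supplied by intact live HEK cells; FP after avidin binding of uncleaved biotin substrate so inhibition keeps polarization high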
CSN deneddyl inh = inhibitors of CSN-mediated cullin deneddylation, primary screen, biochemical, fluorescence polarization, uHTS | inhibition, % at 12.5 µM | Purified CSN, SCF-Nedd8-OG deneddylation | hit rate 0.38% among 360,000 | COP9 signalosome complex subunit 5 (Homo sapiens), Q92905 | AID 651999, 2013;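 active = pattern-corrected inhibition above about 35%, with an unprinted fluorescence ratio check between 0.5 and 1.5, limit read from the data, passing the limit was not always enough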
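Test system: Human Csn5 produced in HEK293T cells | Compound: 12.5 µM single point | Times: 90 min, room temperature | Signal: Fluorescence polarization readout | Read-out basis: % inhibition of substrate cleavage by Csn5 | Controls: no-enzyme wells high, enzyme-with-substrate wells low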
CSN deneddyl val = Csn5 deneddylation inhibitors, confirmation, biochemical, fluorescence polarization, single concentration, SCF-Nedd8OG substrate; shares compounds with CSN deneddyl inh; Csn5 deneddylation of SCF-Nedd8OG, 90 min; inhibition, % at 16.6 µM; hit rate 62% among 540; AID 720654, 2013; in the data active = inhibition above about 50%
MMP-2 counter = MMP-2 protease inhibition counter-screen, confirmation, counter-screen for CSN deneddylation inhibitor project, biochemical, fluorescence, single concentration | shares compounds with CSN deneddyl inh | recombinant MMP-2, FRET substrate fluorescence, 60 min | inhibition, % at 16.6 µM | hit rate 33% among 540 | AID 720655, 2013;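 active = corrected plate-normalized z-score of 5 or more, or -5 or less, or inhibition of 15% or more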
Thrombin counter = blocks bovine thrombin in a CSN deneddylation counter-screen; shares compounds with CSN deneddyl inh; bovine thrombin cleavage of Ub4-pepOG, fluorescence polarization; inhibition, % at 16.6 µM; hit rate 49% among 540; AID 720656;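 active = inhibition at or above a set limit, with a fluorescence interference ratio between 0.5 and a set maximum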
HNF4A confirm = change in HNF4A binding to DNA, retest, confirmation, biochemical, fluorescence polarization, FITC-DNA; hit rate 99% among 210; shares compounds with HNF4A DNA FP; 1 h; activity change, % at 12.5 µM; AID 1224897, 2016; call rule not given here
A number is an active result; n = inactive; x = no result shown; ! = not confirmed by another sample. Only some compounds are listed: those with a hit (about 1.7% of all), similar ones and a draw of the others.

SMILES	IDE act	HNF4A DNA FP	TPT1 inh	Rpn11 inh	IDE inh	CSN deneddyl inh	HNF4A confirm	others
Cc1cccc(-c2c3c(=O)n(C)c(=O)n(C)c3c3nnc4ccccc4n23)c1	n	49.5	x	x	x	n	32.0
Cc1cccc(N2CCN(C(=S)Nc3ccc4nc(N5CCN(C)CC5)cc(C)c4c3)CC2)c1C	n	59	x	n	x	36	x	CSN deneddyl val=97;MMP-2 counter=n;Thrombin counter=n
Cc1ccc(N(C)C(=O)C2CCCN2S(=O)(=O)c2cccc3nsnc23)cc1 (configuration not stated)	n	n	n	n	n	n	x
O=C(O)c1cccc2c1C(=O)c1ccc(N3CCCCC3)cc1S2(=O)=O	n	43.5	x	x	n	n	42.6
N#C/C(=C/c1ccc(-c2ccc([N+](=O)[O-])cc2)o1)c1nnc(N2CCOCC2)n1-c1ccccc1	n	48.0	x	n	x	n	37.6
CCN1/C(=N\N)c2cccc3cccc1c23	n	57.4	n	x	n	51.4	72.2
COc1cc2cc(Oc3ccc4ccc(=O)oc4c3)c(=O)oc2cc1OC1OC(COC(=O)CC(C)(O)CC(=O)O)C(O)C(O)C1O (configuration not stated)	n	n	n	n	n	n	x
CCCC[C@@H]1CNCCN1CCc1cc(C(F)(F)F)cc(C(F)(F)F)c1	n	n	n	n	n	n	x
COc1ccc(N(CC2CO2)S(=O)(=O)c2ccccc2)cc1 (configuration not stated)	n	n	n	n	n	n	x
COc1ccc(C2CC(c3ccccc3)=NN2S(=O)(=O)c2ccccc2)cc1 (configuration not stated)	n	76.7	n	n	n	n	59.3
Cc1cccc(N=C2NC(=O)/C(=C/C=C/c3ccco3)S2)c1	n	n	n	n	n	53	x	CSN deneddyl val=88;MMP-2 counter=n;Thrombin counter=n
COc1ccc2cc(C(c3nnnn3CCc3ccccc3)N3CCC(O)CC3)c(=O)[nH]c2c1 (configuration not stated)	n	55.2	n	x	n	n	51.4
COc1cc(/C=C2\C(=N)N3N=CSC3=NC2=O)cc(Br)c1OC(=O)c1ccco1	n	39.3	n	n	n	n	79.1
CCN(CC)c1ccc(/C=C2\CCC(/C=C(\C#N)C(=O)Nc3ccccc3F)=C2N2CCOCC2)cc1	n	n	x	n	x	n	x
COc1ccccc1/C=C/C(=O)c1ccc(Cl)cc1	n	n	n	n	n	n	x
COc1ccc2ccccc2c1/C=N\NC(=O)c1cccnc1	x	n	n	n	n	n	x
NC(=O)c1c(NC(=O)c2ccco2)sc2c1CCC2	n	n	n	n	n	n	x
Cc1cc(-c2nc3c4c5c(sc4[nH]c(=O)n3n2)CCC5)c(C)o1	n	n	n	n	n	36	x	CSN deneddyl val=92;MMP-2 counter=n;Thrombin counter=n
N#Cc1c(SCC(=O)Nc2nc3ccccc3s2)sc2c(O)cc(=O)[nH]c12	n	n	x	n	n	40	x	CSN deneddyl val=77;MMP-2 counter=n;Thrombin counter=n
O=C(O)c1ccc(/C=C2/SC(=S)N(Cc3ccccc3)C2=O)cc1	n	n	x	n	x	n	x
N#Cc1cc2c(nc1SCC(=O)Nc1sc3c(c1C#N)CCC3)CCCC2	n	n	n	n	n	n	x
N#Cc1cc(Oc2ccc3ccccc3c2)c(-n2nnc3ccccc32)cc1C#N	n	61.6	n	n	n	n	36.4
Cc1ccc(NC(=O)CN2C(=O)C3CC=C(Cl)CC3C2=O)cc1 (configuration not stated)	n	n	n	n	n	n	x
COc1ccc(N=C2NC(=O)/C(=C\C=C\c3ccco3)S2)cc1	n	n	x	n	x	46	x	CSN deneddyl val=84;MMP-2 counter=n;Thrombin counter=n
N#C/C(=C\C1=C(N2CCOCC2)C(=C/c2cccc([N+](=O)[O-])c2)/CC1)C(=O)Nc1ccccc1F	n	53.5	n	x	n	n	55.6
SMILES	IDE act	HNF4A DNA FP	TPT1 inh	Rpn11 inh	IDE inh	CSN deneddyl inh	HNF4A confirm	others
COc1ccc(OCCNc2cc(Cl)ccc2[N+](=O)[O-])cc1	n	51.2	n	x	n	46.6	67.0
Oc1ccc(N=Nc2n[nH]c(-c3ccccc3)n2)cc1	n	n	n	n	n	n	x
COc1cc2c(C#N)c(N3CCCC3)nc(N)c2c(N)n1	n	n	n	n	n	35!	x	CSN deneddyl val=67;MMP-2 counter=-45;Thrombin counter=n
Cc1ccc(C(=S)N2CCCCCC2)cc1	n	n	n	n	n	n	x
Cc1ccc2ccc(C(Nc3ccccn3)c3ccccc3)c(O)c2n1 (configuration not stated)	n	n	n	n	n	n	x
CSC1=N/C(=C\c2ccc(F)cc2)C(=O)S1	n	n	n	n	n	n	x
Cc1ccc(C(=O)NCC2(c3ccccc3)CCCC2)cc1	n	n	n	n	n	n	x
O=C(COc1ccc(Cl)cc1)NCc1ccccc1	n	n	n	n	n	n	x
N#C/C(=C/C1=C(N2CCOCC2)C(=C/c2cccc([N+](=O)[O-])c2)/CC1)C(=O)Nc1ccccc1F	n	48.6	x	n	x	53.2	64.8
Cc1nc(C)c2c(=O)cc(-c3ccccc3)[nH]c2n1	n	n	n	n	n	n	x
